# The source made the active and inactive calls. The calls are words filed in the database; no cut-off is given here.
# Columns and labels:
# [1] = system: Plasmodium falciparum; assay: Antimalarial activity against chloroquine/quinine-resistant asexual blood stage Plasmodium falciparum S35 after 72 hrs by SYBR green-based fluorometric analysis; format: functional; details: S35, 72 h
# Method in brief: (§1)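 Mid-ring-stage cultures (~6-10 h post-invasion) at 1% parasitemia and 2% hematocrit, in triplicate. Twofold serial dilutions from a top concentration of 100 nM. Incubated 72 h at 37 °C under 5% CO2/5% O2/90% N2. Lysis buffer containing 5×SYBR Green I added, 20 min in the dark, fluorescence read at ex 485/em 538 nm. EC50 derived.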
# [2] = system: Plasmodium falciparum; assay: Antimalarial activity against sulfadoxine-pyrimethamine/mefloquine resistant asexual blood stage Plasmodium falciparum CP286 after 72 hrs by SYBR green-based fluorometric analysis; format: functional; details: CP286, 72 h; method in brief: as §1
# [3] = system: Plasmodium falciparum; assay: Antimalarial activity against chloroquine/quinine/sulfadoxine-pyrimethamine/amodiaquine-resistant asexual blood stage Plasmodium falciparum PC26 after 72 hrs by SYBR green-based fluorometric analysis; format: functional; details: PC26, 72 h; method in brief: as §1
# [4] = system: Plasmodium falciparum; assay: Antimalarial activity against multi drug-resistant asexual blood stage Plasmodium falciparum Fab9 after 72 hrs by SYBR green-based fluorometric analysis; format: functional; details: Fab9, 72 h; method in brief: as §1
# [5] = system: Plasmodium falciparum; assay: Antimalarial activity against multi drug-resistant asexual blood stage Plasmodium falciparum D10 after 72 hrs by SYBR green-based fluorometric analysis; format: functional; details: D10, 72 h; method in brief: as §1
# [6] = system: Plasmodium falciparum; assay: Antimalarial activity against dihydroartemisinin-resistant asexual blood stage Plasmodium falciparum 803 after 72 hrs by SYBR green-based fluorometric analysis; format: functional; details: Plasmodium falciparum, 803, 72 h; method in brief: as §1
# [7] = system: Plasmodium falciparum; assay: Antimalarial activity against chloroquine-resistant asexual blood stage Plasmodium falciparum GB4 after 72 hrs by SYBR green-based fluorometric analysis; format: functional; details: GB4, 72 h; method in brief: as §1
# [8] = system: Plasmodium falciparum; assay: Antimalarial activity against quinine-resistant asexual blood stage Plasmodium falciparum C2A after 72 hrs by SYBR green-based fluorometric analysis; format: functional; method in brief: as §1
# [9] = system: Plasmodium falciparum; assay: Antimalarial activity against […] asexual blood stage Plasmodium falciparum 3D7 after 72 hrs by SYBR green-based fluorometric analysis; format: functional; details: 3D7, 72 h; method in brief: as §1
# [10] = system: Plasmodium falciparum; assay: Antimalarial activity against […] asexual blood stage Plasmodium falciparum 3D7 assessed as reduction in parasite recrudescence at 10 times EC50 for 72 hrs measured after 28 days post invasion by Giemsa staining-based light microscopic analysis; format: functional
# Method in brief: (§2)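 Parasite cultures exposed for 72 h to 10× EC50 of inhibitor. Drug then removed and cultures maintained for 28 days post treatment. Recrudescence monitored by microscopy.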
# [11] = system: Plasmodium falciparum; assay: Antimalarial activity against chloroquine/quinine/sulfadoxine-pyrimethamine/amodiaquine-resistant asexual blood stage Plasmodium falciparum Dd2 assessed as reduction in parasite recrudescence at 10 times EC50 for 72 hrs measured after 28 days post invasion by Giemsa staining-based light microscopic analysis; format: functional; method in brief: as §2
# [12] = system: Plasmodium falciparum; assay: Antimalarial activity against dihydroartemisinin-resistant asexual blood stage Plasmodium falciparum 803 assessed as reduction in parasite recrudescence at 10 times EC50 for 72 hrs measured after 28 days post invasion by Giemsa staining-based light microscopic analysis; format: functional; method in brief: as §2
# [13] = system: Plasmodium falciparum; assay: Antimalarial activity against Plasmodium falciparum 3D7 assessed as alteration of parasite morphology at 10 times EC50 dosed at ring stage […] by Giemsa staining-based light microscopic analysis; format: functional, organism-based
# [14] = system: Plasmodium falciparum; assay: Antimalarial activity against mid/late trophozoite stage of Plasmodium falciparum 3D7 assessed as reduction in parasitemia at 10 times EC50 administered at synchronized early ring stages and then removed from culture at 2 hrs intervals after 34 hrs paraiste invasion stage and measured till 40 hrs post invasion by SYBR green-based fluorometric analysis; format: functional; parameters: scale not given: the % may be the effect or the level left
# Method in brief: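 Synchronized early-ring P. falciparum 3D7 treated with about 10×EC50 compound. Compound removed at 2 h intervals starting at t=34 h (trophozoite), then parasites returned to compound-free medium. Maturation through a single ~48 h asexual cycle followed.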
# [15] = system: HeLa; assay: Cytotoxicity against human HeLa cells assessed as reduction in cell viability up to 2 uM after 48 hrs by MTT assay; format: cell-based
# Method in brief: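 HeLa cell viability measured by MTT assay with compound at concentrations up to 2 µM.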
# [16] = system: Plasmodium yoelii; assay: Antimalarial activity against Plasmodium yoelii YM infected in BALB/c mouse assessed as parasite growth inhibition at 5 mg/kg, sc administered QD for 4 days starting at 2 hrs post infection by Giemsa-staining based microscopic analysis; format: functional; details: read-out: GI
# Method in brief: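 P. yoelii-infected mice, n=3 per group. Subcutaneous injection once daily for 4 days starting at 2 h post infection. Growth inhibition determined at 24 h post treatment by blood-smear microscopy. Cure time taken as the minimum period to cure all mice in the group.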
# [17] = system: Plasmodium yoelii; assay: Antimalarial activity against Plasmodium yoelii YM infected in BALB/c mouse assessed as mouse survival at 5 mg/kg, sc administered QD for 4 days starting at 2 hrs post infection by Giemsa-staining based microscopic analysis; format: functional
# Method in brief: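 Mice inoculated with 1×106 P. yoelii parasites, then dosed subcutaneously once daily for 4 days starting 2 h post infection. Parasitemia followed by microscopy of blood smears. Survival scored at 40 days post infection in groups of n=3 mice. DMSO-only controls.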
# [18] = system: Plasmodium yoelii; assay: Antimalarial activity against Plasmodium yoelii YM infected in BALB/c mouse assessed as parasite growth inhibition at 10 mg/kg, sc administered BID for 4 days starting at 96 hrs post infection, 8 hrs apart by Giemsa-staining based microscopic analysis; format: functional; details: read-out: GI
# Method in brief: (§3)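 P. yoelii-infected mice, n=3 per group. Subcutaneous injection twice daily, 8 h apart, for 4 days starting at 96 h post infection. Growth inhibition read from blood smears at 24 h post treatment. Cure time taken as the minimum period to cure all mice in the group. DMSO controls included.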
# [19] = system: Plasmodium yoelii; assay: Antimalarial activity against Plasmodium yoelii YM infected in BALB/c mouse assessed as mouse survival at 10 mg/kg, sc administered BID for 4 days starting at 96 hrs post infection, 8 hrs apart by Giemsa-staining based microscopic analysis; format: functional
# Method in brief: (§4)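 Mice inoculated with 1×106 P. yoelii parasites. Subcutaneous dosing for 4 days starting 96 h post infection, given once daily or twice daily 8 h apart. Parasitemia followed on Giemsa-stained blood smears. Survival recorded at 40 days post infection; groups of n=3. DMSO-only mice served as untreated controls.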
# [20] = system: Plasmodium yoelii; assay: Antimalarial activity against Plasmodium yoelii YM infected in BALB/c mouse assessed as parasite growth inhibition at 30 mg/kg, sc administered BID for 4 days starting at 96 hrs post infection, 8 hrs apart by Giemsa-staining based microscopic analysis; format: functional; details: read-out: GI; method in brief: as §3
# [21] = system: Plasmodium yoelii; assay: Antimalarial activity against Plasmodium yoelii YM infected in BALB/c mouse assessed as time duration for parasite cure at 30 mg/kg, sc administered BID for 4 days starting at 96 hrs post infection, 8 hrs apart by Giemsa-staining based microscopic analysis; format: functional; method in brief: as §3
# [22] = system: Plasmodium yoelii; assay: Antimalarial activity against Plasmodium yoelii YM infected in BALB/c mouse assessed as mouse survival at 30 mg/kg, sc administered BID for 4 days starting at 96 hrs post infection, 8 hrs apart by Giemsa-staining based microscopic analysis; format: functional; method in brief: as §4
# [23] = system: Plasmodium yoelii; assay: Antimalarial activity against Plasmodium yoelii YM infected in BALB/c mouse assessed as parasite growth inhibition at 90 mg/kg, sc administered BID for 4 days starting at 96 hrs post infection, 8 hrs apart by Giemsa-staining based microscopic analysis; format: functional; details: read-out: GI; method in brief: as §3
# [24] = system: Plasmodium yoelii; assay: Antimalarial activity against Plasmodium yoelii YM infected in BALB/c mouse assessed as time duration for parasite cure at 90 mg/kg, sc administered BID for 4 days starting at 96 hrs post infection, 8 hrs apart by Giemsa-staining based microscopic analysis; format: functional; method in brief: as §3
# [25] = system: Plasmodium yoelii; assay: Antimalarial activity against Plasmodium yoelii YM infected in BALB/c mouse assessed as mouse survival at 90 mg/kg, sc administered BID for 4 days starting at 96 hrs post infection, 8 hrs apart by Giemsa-staining based microscopic analysis; format: functional; method in brief: as §4
Structure (SMILES),EC50 [1] [nM],EC50 [2] [nM],EC50 [3] [nM],EC50 [4] [nM],EC50 [5] [nM],EC50 [6] [nM],EC50 [7] [nM],EC50 [8] [nM],EC50 [9] [nM],Activity [10],Activity [11],Activity [12],Activity [13],Activity [14],Activity [15],inhibition in vivo at 5 mg/kg [16] [%],survival at 5 mg/kg [17] [%],inhibition in vivo at 10 mg/kg [18] [%],survival at 10 mg/kg [19] [%],inhibition in vivo at 30 mg/kg [20] [%],further results
Cc1c(-c2ccc(Cc3ccc(SC(F)(F)F)cc3)cc2)[nH]c2cccc(F)c2c1=O,4.82,6.24,4.42,5.46,7.7,4.66,3.17,5.26,5.69,Active,Active,Active,Active,>=50%,Non-Toxic,0,0,0,0,99.8,Time [21]: 15 days; survival at 30 mg/kg [22]: 100%; inhibition in vivo at 90 mg/kg [23]: 100%; Time [24]: 14 days; survival at 90 mg/kg [25]: 100%
Cc1c(-c2ccc(Cc3ccc(OC(F)(F)F)cc3)cc2)[nH]c2cccc(F)c2c1=O,5.48,9.58,5.92,6.25,9.18,5.56,8.16,7.18,11.3,Active,Active,Active,Active,>=50%,Non-Toxic,100,100,100,100,100,Time [21]: 4 days; survival at 30 mg/kg [22]: 100%; inhibition in vivo at 90 mg/kg [23]: 100%; Time [24]: 4 days; survival at 90 mg/kg [25]: 100%

# Reference: ChEMBL document CHEMBL4007417, “Target Elucidation by Cocrystal Structures of NADH-Ubiquinone Oxidoreductase of Plasmodium falciparum (PfNDH2) with Small Molecule To Eliminate Drug-Resistant Malaria” (J Med Chem, 2017)
